Data as given in ChEMBL document CHEMBL4334468, “Exploring Mitochondria-Mediated Intrinsic Apoptosis by New Phytochemical Entities: An Explicit Observation of Cytochrome c Dynamics on Lung and Melanoma Cancer Cells” (J Med Chem, 2019).
Activity calls are given as the source filed them. The rule behind the calls is not given here.

Columns and labels:
[1] = system: A-375; experiment: Cytotoxicity in human A375 cells assessed as reduction in cell viability incubated for 24 hrs by MTT assay; assay type: functional, cell-based
In short: (§1)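 MTT viability assay on A375 melanoma, A549 lung adenocarcinoma and WI-38 normal lung fibroblast cells after 24 and 48 h treatment. IC50 values are in µM, expressed as mean ± SD.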

[2] = system: A-375; experiment: Cytotoxicity in human A375 cells assessed as reduction in cell viability incubated for 48 hrs by MTT assay; assay type: functional, cell-based; in short: as §1
[3] = system: A549; experiment: Cytotoxicity in human A549 cells assessed as reduction in cell viability incubated for 24 hrs by MTT assay; assay type: functional, cell-based; in short: as §1
[4] = system: A549; experiment: Cytotoxicity in human A549 cells assessed as reduction in cell viability incubated for 48 hrs by MTT assay; assay type: functional, cell-based; in short: as §1
[5] = system: WI-38; experiment: Cytotoxicity in human WI38 cells assessed as reduction in cell viability incubated for 24 hrs by MTT assay; assay type: cell-based; in short: as §1
[6] = system: WI-38; experiment: Cytotoxicity in human WI38 cells assessed as reduction in cell viability incubated for 48 hrs by MTT assay; assay type: cell-based; in short: as §1
[7] = Antioxidant activity assessed as DPPH radical scavenging activity at 1 to 1000 ug/ml incubated for 30 mins by spectrophotometry; assay type: functional
[8] = Antioxidant activity at 1 to 1000 ug/ml incubated for 90 mins by FRAP assay; assay type: functional
[9] = Antioxidant activity assessed as hydroxyl radical scavenging activity at 1 to 1000 ug/ml incubated for 1 hr; assay type: functional
[10] = system: A549; experiment: Induction of GSH depletion in human A549 cells by fluorimetry; assay type: functional, cell-based
[11] = system: A-375; experiment: Induction of GSH depletion in human A375 cells by fluorimetry; assay type: functional, cell-based
[12] = Homo sapiens, A-375, 24 h, read-out: IC50
[13] = Homo sapiens, A-375, 48 h, read-out: IC50
[14] = Homo sapiens, A549, 24 h, read-out: IC50
[15] = Homo sapiens, A549, 48 h, read-out: IC50
[16] = Homo sapiens, WI-38, 48 h, read-out: IC50

In the case of `CCCC1NOC(=O)/C1=C/C1Oc2ccc(-c3cc(=O)c4c(O)cc(O)cc4o3)cc2OC1c1ccc(O)c(OC)c1` (configuration not stated), the IC50 [1, 12] is reported as 92.7 µM, the IC50 [2, 13] is reported as 60 µM and the IC50 ([3]; a549) is reported as “Not Active”. For the same compound, the IC50 ([4]; a549) was “Not Active”, the IC50 ([5]; wi-38) was “Non-Toxic” and the IC50 ([6]; wi-38) was “Non-Toxic”.
`COc1cc(C2Oc3cc(-c4cc(=O)c5c(O)cc(O)cc5o4)ccc3OC2/C=C2/C(=O)ONC2c2ccc(F)cc2)ccc1O` (configuration not stated) showed an IC50 [1, 12] of 13.7 µM, an IC50 [2, 13] of 7.9 µM and an IC50 [3, 14] of 1.4 µM. The IC50 [4, 15] was 7.5 µM, the IC50 ([5]; wi-38) was “Non-Toxic” and the IC50 ([6]; wi-38) was “Non-Toxic”.
For `COc1cc(C2Oc3cc(-c4cc(=O)c5c(O)cc(O)cc5o4)ccc3OC2/C=C2/C(=O)ONC2C(F)(F)F)ccc1O` (configuration not stated), the IC50 [1, 12] was 2 µM, the IC50 [2, 13] was 0.83 µM and the IC50 [3, 14] was 2.1 µM. The IC50 [4, 15] was 16.4 µM, the IC50 ([5]; wi-38) was “Non-Toxic” and the IC50 [6, 16] was 95 µM.
Work on `COc1cc(C2Oc3cc(-c4cc(=O)c5c(O)cc(O)cc5o4)ccc3OC2c2cc(C(C)(C)O)on2)ccc1O` (configuration not stated) yielded an IC50 [1, 12] of 1.43 µM, an IC50 [2, 13] of 0.65 µM and an IC50 [3, 14] of 4.8 µM. The IC50 [4, 15] was 2.9 µM, the IC50 ([5]; wi-38) was “Non-Toxic” and the IC50 ([6]; wi-38) was “Non-Toxic”.
`COc1cc(C2Oc3cc(-c4cc(=O)c5c(O)cc(O)cc5o4)ccc3OC2c2cc(CN)on2)ccc1O` (configuration not stated) showed an IC50 [1, 12] of 7.5 µM, an IC50 [2, 13] of 4.6 µM and an IC50 [3, 14] of 5.2 µM. For the same compound, the IC50 [4, 15] was 2.2 µM, the IC50 ([5]; wi-38) was “Non-Toxic” and the IC50 ([6]; wi-38) was “Non-Toxic”.
In the case of `COc1cc(C2Oc3cc(-c4cc(=O)c5c(O)cc(O)cc5o4)ccc3OC2C=O)ccc1O` (configuration not stated), the IC50 [1, 12] is reported as 63 µM, the IC50 [2, 13] is reported as 43.8 µM and the IC50 [3, 14] is reported as 96 µM. The IC50 [4, 15] was 87.8 µM, the IC50 ([5]; wi-38) was “Non-Toxic” and the IC50 ([6]; wi-38) was “Non-Toxic”.
For `COc1cc(C2Oc3cc(-c4cc(=O)c5c(O)cc(O)cc5o4)ccc3OC2c2cc(-c3ccc(C)cc3)on2)ccc1O` (configuration not stated), the IC50 ([1]; a-375) was “Not Active”, the IC50 ([2]; a-375) was “Not Active” and the IC50 ([3]; a549) was “Not Active”. The IC50 [4, 15] was 77.4 µM, the IC50 ([5]; wi-38) was “Non-Toxic” and the IC50 ([6]; wi-38) was “Non-Toxic”.
`COc1cc(C2Oc3cc(-c4cc(=O)c5c(O)cc(O)cc5o4)ccc3OC2c2cc(Cc3ccccc3)on2)ccc1O` (configuration not stated) showed an IC50 [1, 12] of 4.6 µM, an IC50 [2, 13] of 0.9 µM and an IC50 [3, 14] of 7 µM. The IC50 [4, 15] was 3.9 µM, the IC50 ([5]; wi-38) was “Non-Toxic” and the IC50 ([6]; wi-38) was “Non-Toxic”.
In the case of `COc1cc(C2Oc3cc(-c4cc(=O)c5c(O)cc(O)cc5o4)ccc3OC2/C=C2/C(=O)ONC2C)ccc1O` (configuration not stated), the IC50 ([1]; a-375) is reported as “Not Active”, the IC50 ([2]; a-375) is reported as “Not Active” and the IC50 ([3]; a549) is reported as “Not Active”. For the same compound, the IC50 ([4]; a549) was “Not Active”, the IC50 ([5]; wi-38) was “Non-Toxic” and the IC50 ([6]; wi-38) was “Non-Toxic”.
For `COc1cc(C2Oc3cc(-c4cc(=O)c5c(O)cc(O)cc5o4)ccc3OC2/C=C2/C(=O)ON(c3ccccc3)C2C)ccc1O` (configuration not stated), the IC50 ([1]; a-375) was “Not Active”, the IC50 ([2]; a-375) was “Not Active” and the IC50 [3, 14] was 83 µM. For the same compound, the IC50 [4, 15] was 71.5 µM, the IC50 ([5]; wi-38) was “Non-Toxic” and the IC50 ([6]; wi-38) was “Non-Toxic”.
Compound `COc1cc(C2Oc3cc(-c4cc(=O)c5c(O)cc(O)cc5o4)ccc3OC2c2cc(C(=O)NC3CCCCC3)on2)ccc1O` (configuration not stated) has an IC50 [1, 12] of 66.8 µM, an IC50 [2, 13] of 28.8 µM and an IC50 [3, 14] of 80 µM. For the same compound, the IC50 [4, 15] was 14.5 µM, the IC50 ([5]; wi-38) was “Non-Toxic” and the IC50 ([6]; wi-38) was “Non-Toxic”.
`COc1cc(C2Oc3cc(-c4cc(=O)c5c(O)cc(O)cc5o4)ccc3OC2/C=C2/C(=O)ONC2c2ccccc2)ccc1O` (configuration not stated) gave an IC50 [1, 12] of 18.5 µM, an IC50 [2, 13] of 15.6 µM and an IC50 [3, 14] of 13.5 µM. For the same compound, the IC50 [4, 15] was 10 µM, the IC50 ([5]; wi-38) was “Non-Toxic” and the IC50 ([6]; wi-38) was “Non-Toxic”.
In the case of `COc1cc(C2Oc3cc(-c4cc(=O)c5c(O)cc(O)cc5o4)ccc3OC2/C=C2/C(=O)ONC2CCl)ccc1O` (configuration not stated), the IC50 [1, 12] is reported as 0.04 µM, the IC50 [2, 13] is reported as 0.035 µM and the IC50 [3, 14] is reported as 0.095 µM. The IC50 [4, 15] was 0.07 µM, the IC50 ([5]; Homo sapiens, WI-38, 24 h, read-out: IC50) was 5.5 µM and the IC50 [6, 16] was 4.9 µM.
In the case of `COc1cc(C2Oc3cc(-c4cc(=O)c5c(O)cc(O)cc5o4)ccc3OC2c2cc(C(=O)NS(=O)(=O)c3ccccc3)on2)ccc1O` (configuration not stated), the IC50 [1, 12] is reported as 7.2 µM, the IC50 [2, 13] is reported as 3.5 µM and the IC50 [3, 14] is reported as 51 µM. For the same compound, the IC50 [4, 15] was 6.3 µM, the IC50 ([5]; wi-38) was “Non-Toxic” and the IC50 ([6]; wi-38) was “Non-Toxic”.
In the case of `COc1cc(C2Oc3cc(-c4cc(=O)c5c(O)cc(O)cc5o4)ccc3OC2c2cc(CO)on2)ccc1O` (configuration not stated), the IC50 ([1]; a-375) is reported as “Not Active”, the IC50 [2, 13] is reported as 74.9 µM and the IC50 ([3]; a549) is reported as “Not Active”. The IC50 ([4]; a549) was “Not Active”, the IC50 ([5]; wi-38) was “Non-Toxic” and the IC50 ([6]; wi-38) was “Non-Toxic”.
With `COc1cc(C2Oc3cc(-c4cc(=O)c5c(O)cc(O)cc5o4)ccc3OC2c2cc(C(=O)Nc3ccc(C(F)(F)F)cc3)on2)ccc1O` (configuration not stated) the IC50 [1, 12] was 4 µM, the IC50 [2, 13] was 0.95 µM and the IC50 [3, 14] was 3.6 µM. For the same compound, the IC50 [4, 15] was 0.76 µM, the IC50 ([5]; wi-38) was “Non-Toxic” and the IC50 ([6]; wi-38) was “Non-Toxic”.
Work on `COc1cc(C2Oc3cc(-c4cc(=O)c5c(O)cc(O)cc5o4)ccc3OC2c2cc(C(=O)NS(=O)(=O)c3ccc(Cl)cc3)on2)ccc1O` (configuration not stated) yielded an IC50 [1, 12] of 6.2 µM, an IC50 [2, 13] of 4.2 µM and an IC50 [3, 14] of 8.7 µM. The IC50 [4, 15] was 6.6 µM, the IC50 ([5]; wi-38) was “Non-Toxic” and the IC50 [6, 16] was 54.6 µM.
For `COc1cc(C2Oc3cc(-c4cc(=O)c5c(O)cc(O)cc5o4)ccc3OC2/C=C2/C(=O)ONC2c2ccc(C)cc2)ccc1O` (configuration not stated), the IC50 [1, 12] was 9.2 µM, the IC50 [2, 13] was 6.7 µM and the IC50 [3, 14] was 12.7 µM. For the same compound, the IC50 [4, 15] was 9 µM, the IC50 ([5]; wi-38) was “Non-Toxic” and the IC50 ([6]; wi-38) was “Non-Toxic”.
For `COc1cc(C2Oc3cc(-c4cc(=O)c5c(O)cc(O)cc5o4)ccc3OC2/C=C2/C(=O)ON(C)C2C)ccc1O` (configuration not stated), the IC50 [1, 12] was 3.1 µM, the IC50 [2, 13] was 2.4 µM and the IC50 [3, 14] was 4.5 µM. For the same compound, the IC50 [4, 15] was 3.8 µM, the IC50 ([5]; wi-38) was “Non-Toxic” and the IC50 [6, 16] was 68 µM.
`COc1cc(C2Oc3cc(-c4cc(=O)c5c(O)cc(O)cc5o4)ccc3OC2CO)ccc1O` (configuration not stated) showed an IC50 [1, 12] of 71.6 µM, an IC50 [2, 13] of 49.2 µM and an IC50 [3, 14] of 88.6 µM. For the same compound, the IC50 [4, 15] was 68 µM, the IC50 ([5]; wi-38) was “Non-Toxic” and the IC50 ([6]; wi-38) was “Non-Toxic”. For the same compound, the Activity [7] was “inactive”, the Activity [8] was “inactive” and the Activity [9] was “inactive”. The Activity [10] was “inactive” and the Activity [11] was “inactive”.
In the case of `COc1cc(C2Oc3cc(-c4cc(=O)c5c(O)cc(O)cc5o4)ccc3OC2/C=C2/C(=O)ONC2c2ccc(Cl)cc2)ccc1O` (configuration not stated), the IC50 [1, 12] is reported as 1.2 µM, the IC50 [2, 13] is reported as 0.94 µM and the IC50 [3, 14] is reported as 2 µM. The IC50 [4, 15] was 1.2 µM, the IC50 ([5]; wi-38) was “Non-Toxic” and the IC50 ([6]; wi-38) was “Non-Toxic”.
`COc1cc(C2Oc3cc(-c4cc(=O)c5c(O)cc(O)cc5o4)ccc3OC2c2noc(C)c2CO)ccc1O` (configuration not stated) showed an IC50 [1, 12] of 68.7 µM, an IC50 [2, 13] of 46.5 µM and an IC50 [3, 14] of 68 µM. The IC50 [4, 15] was 51 µM, the IC50 ([5]; wi-38) was “Non-Toxic” and the IC50 ([6]; wi-38) was “Non-Toxic”.
